The target of assay [1] is T1, Ornithine decarboxylase (Mus musculus) (UniProt P00860).
T1 sequence (whole entry): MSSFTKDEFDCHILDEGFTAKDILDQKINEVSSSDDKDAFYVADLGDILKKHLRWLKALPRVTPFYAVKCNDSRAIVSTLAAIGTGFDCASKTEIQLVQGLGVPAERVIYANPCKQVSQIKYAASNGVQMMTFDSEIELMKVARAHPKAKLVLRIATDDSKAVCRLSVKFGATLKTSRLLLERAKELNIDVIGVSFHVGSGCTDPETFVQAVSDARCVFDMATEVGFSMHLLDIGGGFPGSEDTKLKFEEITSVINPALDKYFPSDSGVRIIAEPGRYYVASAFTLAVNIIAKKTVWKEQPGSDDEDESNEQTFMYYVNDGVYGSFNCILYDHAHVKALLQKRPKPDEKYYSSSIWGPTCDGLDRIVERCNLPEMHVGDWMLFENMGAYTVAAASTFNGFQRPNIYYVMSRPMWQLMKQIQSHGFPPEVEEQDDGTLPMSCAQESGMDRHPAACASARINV
Kind of assay: Inhibition of TPA-induced ODC activity as percentage of the average no. of papillomas / mouse in groups of control mice was determined using papilloma assay. Also noted: concentration or dose not given beside the values. The format is functional. The procedure, abridged: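 CD-1 female mice, shaved skin, initiated once with 51.2 μg DMBA in 0.2 mL acetone. From two weeks later, TPA 2 nmol in acetone twice weekly to the same area for 12–15 weeks. Tumors per mouse counted at the end, 10–15 mice per group. Group averages are expressed as a percentage of controls and averaged across experiments.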

In assay [2] the target is T1, Ornithine decarboxylase (Mus musculus). The experiment in a line: In vivo inhibition of ornithine de-carboxylase (ODC) activity induced by 12-0-tetradecanoylphorbol 13-acetate (TPA) in mouse skin. The format is functional, organism-based. In short, it runs like this:
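Mouse-skin assay of TPA induction of ornithine decarboxylase, after Verma et al. Retinoid-treated groups are compared with TPA-induced controls. ODC activity is expressed as a percentage of control-group activity and averaged over the stated number of tests.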

Each structure is given as a SMILES string.

`COC(=O)/C=C(C)/C=C/C=C(C)/C=C/C1=C(C)C(=O)C(C)(C)CC1(C)C`: the Control in assay [1] amounted to 22%. In addition, the Average in assay [2] was found to be 22%.

Consider `C=CCC1CC(C)(C)C(/C=C/C(C)=C/C=C/C(C)=C/C(=O)O)=C(C)C1=O` (stereo unspecified), for which the Control in assay [1] is 47%. Also, in assay [2], the Average turned out to be 68%.

Turning to `CCC1CC(C)(C)C(/C=C/C(C)=C/C=C/C(C)=C/C(=O)O)=C(C)C1=O` (stereo unspecified), in assay [1], the Control turned out to be 57%. For the same compound, the Average in assay [2] was found to be 40%.

Regarding `COC(=O)/C=C(C)/C=C/C=C(C)/C=C/C1=C(C)C(=O)C(C/C=C/c2ccccc2)CC1(C)C` (stereo unspecified), the Control in assay [1] was determined as 20%. The Average in assay [2] turned out to be 31%.

Turning to `C#CCC1CC(C)(C)C(/C=C/C(C)=C/C=C/C(C)=C/C(=O)OC)=C(C)C1=O` (stereo unspecified), the Control in assay [1] came to 40%. Besides, in assay [2], the Average came to 34%.

In the case of `COC(=O)/C=C(C)/C=C/C=C(C)/C=C/C1=C(C)C(=O)C(C)CC1(C)C` (stereo unspecified), the Control in assay [1] came to 27%. The compound further showed an Average in assay [2] of 28%.

`CCC1CC(C)(C)C(/C=C/C(C)=C/C=C/C(C)=C/C(=O)OC)=C(C)C1=O` (stereo unspecified) displayed a Control in assay [1] of 68%. This compound registered an Average in assay [2] of 31%.

For the compound `CC1=C(/C=C/C(C)=C/C=C/C(C)=C/C(=O)O)C(C)(C)CCC1`, the Control in assay [1] came to 16%. Besides, the Average in assay [2] was found to be 8%.

In assay [1], `CC1=C(/C=C/C(C)=C/C=C/C(C)=C/C(=O)O)C(C)(C)CC(C)C1=O` (stereo unspecified) showed a Control of 29%. Further, in assay [2], the Average came out at 26%.

The compound `CC1=C(/C=C/C(C)=C/C=C/C(C)=C/C(=O)O)C(C)(C)CC(Cc2ccccc2)C1=O` (stereo unspecified) showed a Control in assay [1] of 38%. In assay [2], the Average was 34%.

In assay [1], `COC(=O)/C=C(C)/C=C/C=C(C)/C=C/C1=C(C)C(=O)CCC1(C)C` gave a Control of 25%. This compound also came in with an Average in assay [2] of 18%.

Regarding `CC1=C(/C=C/C(C)=C/C=C/C(C)=C/C(=O)Nc2ccc(O)cc2)C(C)(C)CCC1`, the Control in assay [1] turned out to be 89%. This compound gave an Average in assay [2] of 60%.

For `CC1=C(/C=C/C(C)=C/C=C/C(C)=C/C(=O)O)C(C)(C)CCC1=O` (stereo in doubt; 3a), the Control in assay [1] worked out at 39%. The Average in assay [2] was 17%.

In assay [1], `C#CCC1CC(C)(C)C(/C=C/C(C)=C/C=C/C(C)=C/C(=O)O)=C(C)C1=O` (stereo unspecified) yielded a Control of 64%. In assay [2], this compound returned an Average of 47%.

In assay [1], `CC1=C(/C=C/C(C)=C/C=C/C(C)=C/C(=O)O)C(C)(C)CC(C/C=C/c2ccccc2)C1=O` (stereo unspecified) came in with a Control of 39%. In addition, the Average in assay [2] turned out to be 23%.

Consider `COC(=O)/C=C(C)/C=C/C=C(C)/C=C/C1=C(C)C(=O)C(Cc2ccccc2)CC1(C)C` (stereo unspecified), for which, in assay [1], the Control came out at 78%. Also, the Average in assay [2] came out at 56%.

Consider `CC1=C(/C=C/C(C)=C/C=C/C(C)=C/C(=O)O)C(C)(C)CC(C)(C)C1=O`, for which, in assay [1], the Control was determined as 25%. Also, in assay [2], the Average was found to be 26%.

In assay [1], `C=CCC1CC(C)(C)C(/C=C/C(C)=C/C=C/C(C)=C/C(=O)OC)=C(C)C1=O` (stereo unspecified) gave a Control of 42%. The same compound gave an Average in assay [2] of 56%.

The record behind these values is ChEMBL document CHEMBL1127460, “Cancer chemopreventive 3-substituted-4-oxoretinoic acids” (J Med Chem, 1994).
